These results are taken from ChEMBL document CHEMBL1135884 (J Med Chem, 2002).

pKi: −log10 of the molar value.

One test addresses T1, Serine protease 1 (Bos taurus, UniProt P00760).
T1 sequence (P00760 whole entry): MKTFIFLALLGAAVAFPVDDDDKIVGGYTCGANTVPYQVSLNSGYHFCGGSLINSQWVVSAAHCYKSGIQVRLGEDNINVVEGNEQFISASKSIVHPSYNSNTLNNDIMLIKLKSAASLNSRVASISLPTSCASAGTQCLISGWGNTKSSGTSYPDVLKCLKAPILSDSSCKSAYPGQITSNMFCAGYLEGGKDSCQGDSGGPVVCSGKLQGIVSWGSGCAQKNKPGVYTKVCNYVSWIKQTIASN
Nature of the test: Inhibitory concentration against bovine trypsin.

Test [1] has as its target T2, Coagulation factor X (Homo sapiens, UniProt P00742). Nature of the test: Inhibitory concentration against human Coagulation factor Xa(fXa). The essentials: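 4-Nitroaniline release was read by absorbance at 405 nm. Inhibitors were prepared as 40 mM DMSO stocks and tested at 500, 50 and 5 µM. Km and Ki were obtained by nonlinear regression, with known factor Xa inhibitors as reference.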

The target of a further test is Prothrombin (Homo sapiens, UniProt P00734). Nature of the test: Inhibitory concentration against thrombin.
The target of test [2] is T2, Coagulation factor X. Nature of the test: Inhibitory concentration against human Coagulation factor Xa (fXa).

T2 sequence (P00742 41-179 limits assumed): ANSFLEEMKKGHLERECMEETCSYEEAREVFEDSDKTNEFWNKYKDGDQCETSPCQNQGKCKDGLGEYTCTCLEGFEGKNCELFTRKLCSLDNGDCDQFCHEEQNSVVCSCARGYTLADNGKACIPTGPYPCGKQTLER
T2 sequence (P00742 235-488 limits assumed): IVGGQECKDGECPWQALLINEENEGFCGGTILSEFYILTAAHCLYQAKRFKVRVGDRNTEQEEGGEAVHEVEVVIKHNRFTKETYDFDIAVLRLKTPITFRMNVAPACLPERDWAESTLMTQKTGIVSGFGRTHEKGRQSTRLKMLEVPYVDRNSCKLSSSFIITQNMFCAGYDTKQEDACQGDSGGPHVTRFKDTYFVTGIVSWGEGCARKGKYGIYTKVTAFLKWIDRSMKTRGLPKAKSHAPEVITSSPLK

Regarding `N=C(N)c1cccc(C(=O)N[C@@H](C(=O)N2CCN(c3ccc(Cl)cc3)CC2)c2ccccc2)c1`, the negative-log Ki (pKi) at Serine protease 1 was 5.77; on Coagulation factor X [1], 7.80; at Prothrombin, 5.80.
On to `N=C(N)c1cccc(C(=O)N[C@@H](C(=O)OCCC2CCN(C(=N)N)CC2)c2ccccc2)c1`, for which the pKi at Serine protease 1 was 5.80; at Coagulation factor X [2] it was 7.59.
For `CCOC(=O)[C@@H](Cc1ccc2ccccc2c1)NC(=O)c1cccc(C(=N)N)c1`, in that order: 4.90 and 5.70.
Consider `N=C(N)c1cccc(C(=O)NCC(=O)NCC2CCC(CN)CC2)c1` (configuration not stated), for which, on Serine protease 1, the negative-log Ki (pKi) was 4.85.
On the same count and under the same terms, with `N=C(N)c1cccc(C(=O)N[C@@H](C(=O)N2CCC(C(=O)c3ccccc3)CC2)c2ccccc2)c1` the figure was 6.01; with `N=C(N)c1cccc(C(=O)N[C@@H](C(=O)NCC2CCC(CN)CC2)c2ccccc2)c1` (some centres not stated), 5.13.
Take `N=C(N)c1ccccc1` [BENZAMIDINE]: the negative-log Ki (pKi) on Coagulation factor X [2] was 6.70.
In turn, `CC(=N)N1CCC(Oc2ccc(N(Cc3ccc4ccc(C(=N)N)cc4c3)S(=O)(=O)CC(=O)O)cc2)CC1` [YM-60828] showed a negative logarithm of the Ki (pKi) at Serine protease 1 of 6.80.

Broadly, the pKi is −log10 of the Ki, conventionally taken in molar units. High values mean a small Ki, low ones a large Ki.
